Source: ChEMBL document CHEMBL2321662, “Azepines and piperidines with dual norepinephrine dopamine uptake inhibition and antidepressant activity” (ACS Med Chem Lett, 2013)
pEC50, pIC50, pKi: −log10 of the molar value. Activity calls are given as the source filed them. The calls are words filed in the database; no cut-off is given here.

Tests used:
[1] = target: Sodium-dependent serotonin transporter (Homo sapiens, UniProt P31645); assay: Inhibition of human recombinant SERT expressed in HEK cells; format: cell-based, HEK293
Procedure, shortened: (§1)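 HEK cells overexpressing human recombinant transporter; uptake inhibition read as block of a fluorescent substrate with a neurotransmitter uptake kit. Values averaged from at least n = 3, up to 2-fold variability.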

[2] = target: Sodium-dependent dopamine transporter (Homo sapiens, UniProt Q01959); assay: Inhibition of human recombinant DAT expressed in HEK cells; format: cell-based, HEK293
[3] = target: Sodium-dependent noradrenaline transporter (Homo sapiens, UniProt P23975); assay: Inhibition of human recombinant NET expressed in HEK cells; format: cell-based, HEK293; procedure, shortened: as §1
[4] = Intrinsic clearance in human liver microsomes; format: ADME, Microsome; conditions: read-out: CLH
Procedure, shortened: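 Human liver microsomes; intrinsic clearance reported in μL/min/mg.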

[5] = target: Cytochrome P450 2D6 (Homo sapiens, UniProt P10635); assay: Inhibition of CYP2D6 (unknown origin); format: ADME
[6] = target: Voltage-gated inwardly rectifying potassium channel KCNH2 (Homo sapiens, UniProt Q12809); assay: Inhibition of human ERG expressed in CHO-K1 cells by electrophysiological assay; format: cell-based
[7] = system: Plasma; assay: Fraction unbound in Long Evans rat plasma; format: ADME, cell-free
[8] = Ratio of drug level in whole brain to plasma in Long Evans rat; format: ADME, cell-free; conditions: whole brain and plasma, read-out: BPR
[9] = system: Rattus norvegicus; assay: In vivo NET occupancy in sc dosed Long Evans rat thalamus [3H]-MeNER administered 30 mins before [3H]-MeNER challenge measured after 90 mins; format: functional
Procedure, shortened: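 Rats received test compound, then 30 min later sc [3H]MeNER as the NET radioligand, counted in thalamus. […] Mean reported; 95% CI typically ± half the mean.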

[10] = species on record: Rattus norvegicus; assay: animal or person; format: functional, organism-based; conditions: Long Evans, Striatum
[11] = system: Rattus norvegicus; assay: In vivo NET occupancy in sc dosed Long Evans rat thalamus assessed as unbound plasma levels equaling 50% occupancy using [3H]-MeNER administered 30 mins before [3H]-MeNER challenge measured after 90 mins; format: functional, organism-based
[12] = Metabolic stability of the compound assessed as GSH adduct formation; format: ADME
[13] = system: Rattus norvegicus; assay: Antidepressant activity in sc dosed Sprague-Dawley rat assessed as increase of locomotor activity and stereotypic behavior; format: functional, organism-based
Procedure, shortened: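 Rats were dosed sc. Spontaneous locomotion was scored over the last 15 min of the session: distance traveled from beam breaks, and stereotypy from repeated breaks of the same beam. Data are group means ± SEM, compared with vehicle by one-way ANOVA.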

[14] = system: Rattus norvegicus; assay: Antidepressant activity in Sprague-Dawley rat assessed as reduction of immobility time at 0.7 mg/kg, sc measured for 5 mins by forced swimming test; format: functional, organism-based; set-up: dose 0.7 mg/kg
Procedure, shortened: (§2)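 Sprague–Dawley rats dosed sc, then scored for immobility time in the forced-swim test. The positive control was desipramine at 15 mg/kg ip. Data are group means ± SEM, compared with vehicle by one-way ANOVA.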

[15] = system: Rattus norvegicus; assay: Antidepressant activity in Sprague-Dawley rat assessed as reduction of immobility time at 2.4 to 7.3 mg/kg, sc measured for 5 mins by forced swimming test; format: functional, organism-based; procedure, shortened: as §2
[16] = system: Rattus norvegicus; assay: In vivo DAT occupancy in sc dosed Long Evans rat striatum using [3H]PE2I administered 30 mins before [3H]PE2I challenge measured after 60 mins
[17] = system: Rattus norvegicus; assay: In vivo DAT occupancy in sc dosed Long Evans rat striatum using [3H]-PE2I administered 30 mins before [3H]-PE2I 35428 challenge measured after 60 mins; format: functional
Procedure, shortened: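 Test compound given sc to rats; 30 min later [3H]PE2I given sc as DAT radioligand, quantified in striatum. […] Mean reported, 95% CI typically ± half the mean.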

[18] = system: Rattus norvegicus; assay: In vivo DAT occupancy in sc dosed Long Evans rat striatum assessed as unbound plasma levels equaling 50% occupancy using [3H]WIN 35428 administered 30 mins before [3H]WIN 35428 challenge measured after 60 mins; format: functional, organism-based
[19] = system: Rattus norvegicus; assay: Antidepressant activity in Sprague-Dawley rat assessed as reduction of immobility time at 1 mg/kg, sc measured for 5 mins by forced swimming test; format: functional, organism-based; set-up: dose 1 mg/kg
Procedure, shortened: (§3)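 Rats (Sprague–Dawley) given test compound sc, then scored in forced-swim test for immobility time. Vehicle group comparison; desipramine control dosed 15 mg/kg ip. Data as group means ± SEM; significance vs vehicle by one-way ANOVA.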

[20] = system: Rattus norvegicus; assay: Antidepressant activity in Sprague-Dawley rat assessed as reduction of immobility time at 3 to 10 mg/kg, sc measured for 5 mins by forced swimming test; format: functional, organism-based; procedure, shortened: as §3
[21] = system: Rattus norvegicus; assay: Antidepressant activity in Sprague-Dawley rat assessed as reduction of immobility time at 1 to 30 mg/kg, sc measured for 5 mins by forced swimming test; format: functional, organism-based; procedure, shortened: as §2
[22] = system: Rattus norvegicus; assay: Antidepressant activity in Sprague-Dawley rat assessed as reduction of immobility time at 0.3 mg/kg, sc measured for 5 mins by forced swimming test; format: functional, organism-based; set-up: dose 0.3 mg/kg; procedure, shortened: as §2

Sodium-dependent noradrenaline transporter, sequence (P23975 whole entry): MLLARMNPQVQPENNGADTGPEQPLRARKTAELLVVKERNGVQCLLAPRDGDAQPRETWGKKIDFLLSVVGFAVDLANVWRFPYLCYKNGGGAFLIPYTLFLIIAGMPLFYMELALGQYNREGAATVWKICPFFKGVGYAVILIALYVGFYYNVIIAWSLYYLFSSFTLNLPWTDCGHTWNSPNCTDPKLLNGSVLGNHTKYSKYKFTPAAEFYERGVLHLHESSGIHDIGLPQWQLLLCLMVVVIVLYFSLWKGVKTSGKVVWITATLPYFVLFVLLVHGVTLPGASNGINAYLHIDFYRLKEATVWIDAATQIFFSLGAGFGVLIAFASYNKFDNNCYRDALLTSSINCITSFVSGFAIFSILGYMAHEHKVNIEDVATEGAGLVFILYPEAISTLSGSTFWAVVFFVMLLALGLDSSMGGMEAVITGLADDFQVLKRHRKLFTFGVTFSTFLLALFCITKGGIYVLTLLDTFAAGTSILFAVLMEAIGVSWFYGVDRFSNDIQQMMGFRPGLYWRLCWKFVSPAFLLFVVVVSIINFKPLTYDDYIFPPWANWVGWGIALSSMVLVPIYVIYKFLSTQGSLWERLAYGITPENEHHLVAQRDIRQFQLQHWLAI
Sodium-dependent serotonin transporter, sequence (P31645 whole entry): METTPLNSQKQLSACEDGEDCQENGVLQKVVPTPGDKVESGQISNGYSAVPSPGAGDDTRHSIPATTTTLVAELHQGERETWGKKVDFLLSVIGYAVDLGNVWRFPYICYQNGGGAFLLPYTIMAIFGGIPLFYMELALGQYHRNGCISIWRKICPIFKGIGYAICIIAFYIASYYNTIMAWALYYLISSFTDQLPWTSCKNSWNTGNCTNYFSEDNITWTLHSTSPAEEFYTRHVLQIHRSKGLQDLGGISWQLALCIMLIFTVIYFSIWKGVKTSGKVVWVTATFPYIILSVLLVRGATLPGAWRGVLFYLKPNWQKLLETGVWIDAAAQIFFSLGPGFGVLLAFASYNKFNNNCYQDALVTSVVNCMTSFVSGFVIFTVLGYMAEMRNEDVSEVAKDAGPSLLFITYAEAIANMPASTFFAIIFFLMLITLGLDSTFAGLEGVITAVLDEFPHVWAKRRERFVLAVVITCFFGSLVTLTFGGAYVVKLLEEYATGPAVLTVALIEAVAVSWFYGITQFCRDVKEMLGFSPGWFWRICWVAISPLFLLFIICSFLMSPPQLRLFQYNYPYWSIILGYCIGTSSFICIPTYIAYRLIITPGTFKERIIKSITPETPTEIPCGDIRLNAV
Cytochrome P450 2D6, sequence (P10635 whole entry): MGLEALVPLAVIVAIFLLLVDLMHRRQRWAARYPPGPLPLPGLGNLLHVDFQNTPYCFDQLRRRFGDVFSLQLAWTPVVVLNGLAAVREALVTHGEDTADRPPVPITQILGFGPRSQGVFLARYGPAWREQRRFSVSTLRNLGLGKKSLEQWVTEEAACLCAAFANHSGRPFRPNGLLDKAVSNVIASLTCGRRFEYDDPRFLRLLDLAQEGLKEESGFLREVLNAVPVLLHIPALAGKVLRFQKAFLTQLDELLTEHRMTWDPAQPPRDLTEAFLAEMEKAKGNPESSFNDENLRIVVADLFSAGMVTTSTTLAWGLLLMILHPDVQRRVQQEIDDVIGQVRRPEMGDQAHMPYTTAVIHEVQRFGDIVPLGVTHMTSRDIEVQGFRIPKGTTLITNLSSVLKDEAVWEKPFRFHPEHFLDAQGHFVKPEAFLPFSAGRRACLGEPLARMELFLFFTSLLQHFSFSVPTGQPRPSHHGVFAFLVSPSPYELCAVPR
Sodium-dependent dopamine transporter, sequence (Q01959 whole entry): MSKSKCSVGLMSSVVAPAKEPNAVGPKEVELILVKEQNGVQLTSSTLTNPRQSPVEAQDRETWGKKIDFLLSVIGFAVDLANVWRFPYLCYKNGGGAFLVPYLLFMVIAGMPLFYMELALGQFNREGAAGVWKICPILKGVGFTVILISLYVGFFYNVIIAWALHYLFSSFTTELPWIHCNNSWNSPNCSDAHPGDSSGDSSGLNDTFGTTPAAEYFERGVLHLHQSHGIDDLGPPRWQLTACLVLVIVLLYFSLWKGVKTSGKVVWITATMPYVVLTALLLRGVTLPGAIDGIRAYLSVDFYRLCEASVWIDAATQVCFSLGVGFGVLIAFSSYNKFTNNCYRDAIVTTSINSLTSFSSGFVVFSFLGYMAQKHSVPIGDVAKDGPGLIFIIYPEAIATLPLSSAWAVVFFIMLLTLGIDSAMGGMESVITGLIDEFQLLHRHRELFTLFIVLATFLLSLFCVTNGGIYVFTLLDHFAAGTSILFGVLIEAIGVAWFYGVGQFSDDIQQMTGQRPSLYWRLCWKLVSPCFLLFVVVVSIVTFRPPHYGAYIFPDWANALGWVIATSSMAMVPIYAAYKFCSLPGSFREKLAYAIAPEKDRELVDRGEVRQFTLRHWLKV
Voltage-gated inwardly rectifying potassium channel KCNH2, sequence (Q12809 whole entry): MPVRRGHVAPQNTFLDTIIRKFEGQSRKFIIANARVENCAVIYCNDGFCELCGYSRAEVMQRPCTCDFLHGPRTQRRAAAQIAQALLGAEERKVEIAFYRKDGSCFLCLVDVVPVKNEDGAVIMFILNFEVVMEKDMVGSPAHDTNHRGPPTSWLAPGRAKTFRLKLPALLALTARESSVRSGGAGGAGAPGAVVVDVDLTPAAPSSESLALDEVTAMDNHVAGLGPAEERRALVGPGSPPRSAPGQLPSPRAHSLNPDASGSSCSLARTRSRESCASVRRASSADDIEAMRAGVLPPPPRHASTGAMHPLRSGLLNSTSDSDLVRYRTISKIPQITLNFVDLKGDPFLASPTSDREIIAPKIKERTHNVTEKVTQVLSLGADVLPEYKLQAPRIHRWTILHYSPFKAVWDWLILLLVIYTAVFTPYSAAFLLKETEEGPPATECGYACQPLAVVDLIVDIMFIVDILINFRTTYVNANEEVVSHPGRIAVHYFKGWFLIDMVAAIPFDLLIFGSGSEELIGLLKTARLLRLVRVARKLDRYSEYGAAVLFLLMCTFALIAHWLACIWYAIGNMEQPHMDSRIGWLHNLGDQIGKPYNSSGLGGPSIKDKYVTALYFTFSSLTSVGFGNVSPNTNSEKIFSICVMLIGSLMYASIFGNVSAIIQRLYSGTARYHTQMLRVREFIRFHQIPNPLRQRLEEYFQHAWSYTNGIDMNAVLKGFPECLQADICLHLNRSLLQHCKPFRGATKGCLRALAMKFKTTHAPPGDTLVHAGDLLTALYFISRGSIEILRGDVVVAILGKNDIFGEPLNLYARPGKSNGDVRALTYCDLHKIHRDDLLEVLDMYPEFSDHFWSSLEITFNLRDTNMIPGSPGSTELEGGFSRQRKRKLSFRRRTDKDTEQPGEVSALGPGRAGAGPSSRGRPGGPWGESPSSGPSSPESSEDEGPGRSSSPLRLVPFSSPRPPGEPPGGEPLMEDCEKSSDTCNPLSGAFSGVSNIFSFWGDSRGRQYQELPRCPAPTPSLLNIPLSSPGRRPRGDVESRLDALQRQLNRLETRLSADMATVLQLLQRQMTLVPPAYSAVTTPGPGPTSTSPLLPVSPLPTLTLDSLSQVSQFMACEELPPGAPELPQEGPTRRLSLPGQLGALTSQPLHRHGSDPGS

Row | pIC50 [5] | SMILES | pKi [1] | pKi [2] | pKi [3] | microsomal CLint [4] [µL/min/mg] | pIC50 [6] | further results
1 | 5.17 | CN1CC=CCC(c2cc3ccccc3o2)C1 (stereo unspecified) | 6.10 | 7.22 | 6.92 | 97 | 4.82 | –
2 | – | CN1CCCCC(c2ccc(Cl)c(Cl)c2)C1 (racemic) | 6.59 | 8.10 | 7.13 | – | 5.00 | –
3 | < 4.70 | OCC[C@]1(c2cc3ccccc3o2)CCCNC1 | 6.64 | 8.22 | 8.40 | 22 | – | Cp(f) [7]: 75%; Kp [8]: 5.8; ED50 [9]: 0.17 mg/kg; pEC50 [10]: 7.48; pEC50 [11]: 8.25; Stability [12]: Stable; Activity [13]: inactive; Activity [14]: inactive; Activity [15]: Active; ED50 [16]: 0.8 mg/kg
4 | – | OCC[C@@]1(c2cc3ccccc3o2)CCCNC1 | – | 6.40 | 6.37 | – | – | –
5 | < 4.70 | OCCN1CC=CC[C@H](c2ccc(Cl)c(Cl)c2)C1 | 6.82 | 7.43 | 7.92 | 52 | 5.00 | –
6 | – | CN1CC=CC[C@@H](c2ccc(Cl)c(Cl)c2)C1 | 6.89 | 7.89 | 7.27 | 86 | – | –
7 | 5.18 | C1=CCC(c2ccc3ccccc3c2)CNC1 (stereo unspecified) | 7.20 | 8.00 | 7.60 | 94 | – | –
8 | – | CN1CC=CC[C@H](c2ccc(Cl)c(Cl)c2)C1 | 7.08 | 8.52 | 7.92 | 51 | – | –
9 | – | CN1CC=CCC(c2ccc(Cl)c(Cl)c2)C1 (racemic) | 7.00 | 8.30 | 7.24 | 57 | – | –
10 | < 4.70 | OCC[C@]1(c2ccc(Cl)c(Cl)c2)CCCNC1 | 7.38 | 8.03 | 8.48 | < 4 | < 4.48 | –
11 | < 4.70 | OCC[C@@]1(c2ccc(Cl)c(Cl)c2)CCCNC1 | 6.60 | 6.85 | 6.60 | < 4 | < 4.48 | –
12 | – | Clc1cccc(C2CC=CCNC2)c1 (stereo unspecified) | – | 6.62 | 6.37 | – | < 4.48 | –
13 | – | Cc1cc(C2CC=CCNC2)ccc1Cl (stereo unspecified) | – | 7.62 | 6.77 | – | 4.59 | –
14 | – | Clc1ccc(C2CC=CCNC2)cc1 (stereo unspecified) | – | 7.60 | 6.60 | – | < 4.51 | –
15 | 5.11 | C1=CCC(c2cc3ccccc3o2)CNC1 (stereo unspecified) | 6.62 | 7.64 | 7.34 | 83 | 4.72 | –
16 | 5.41 | COCCN1CC=CC[C@H](c2ccc(Cl)c(Cl)c2)C1 | 6.27 | 8.05 | 7.82 | 150 | 5.28 | –
17 | < 4.70 | CN1Cc2c(N)cccc2C(c2ccccc2)C1 (racemic) [NOMIFENSINE] | – | – | – | 37 | < 4.57 | Activity [21]: Active; Cp(f) [7]: 60.5%; Kp [8]: 10.1; ED50 [9]: 0.05 mg/kg; ED50 [17]: 0.7 mg/kg; Activity [13]: Dose-dependent effect; Activity [22]: inactive

Row | SMILES | pIC50 [5] | pKi [1] | pKi [2] | pKi [3] | microsomal CLint [4] [µL/min/mg] | pIC50 [6] | further results
18 | Fc1ccc(C2CC=CCNC2)cc1Cl (stereo unspecified) | 5.19 | 5.82 | 7.17 | 6.89 | 15 | – | –
19 | Clc1ccc([C@@H]2CC=CCNC2)cc1Cl | 5.51 | 6.38 | 8.10 | 7.62 | 50 | – | –
20 | Clc1ccc(C2CCCCNC2)cc1Cl (racemic) | 5.64 | 6.85 | 7.96 | 6.89 | 35 | 5.21 | –
21 | Cc1ccc(C2CC=CCNC2)cc1Cl (stereo unspecified) | 5.25 | 6.22 | 7.31 | 7.08 | 100 | < 4.57 | –
22 | Clc1ccc(C2CC=CCNC2)cc1Cl (racemic) | 5.29 | 6.66 | 8.22 | 7.18 | 30 | – | –
23 | Clc1ccc([C@H]2CC=CCNC2)cc1Cl | 5.41 | 6.66 | 8.22 | 7.77 | 33 | – | Cp(f) [7]: 7.7%; Kp [8]: 4.8; ED50 [9]: 0.5 mg/kg; ED50 [17]: 0.8 mg/kg; pEC50 [18]: 6.66; pEC50 [11]: 7.34; Stability [12]: Stable; Activity [13]: Dose-dependent effect; Activity [19]: inactive; Activity [20]: Active
24 | Cc1cc(C2CC=CCN(C)C2)ccc1Cl (stereo unspecified) | 4.74 | 6.57 | 7.64 | 6.89 | 85 | 4.59 | –
